A short description of data set [1]: Dissociation constant, pKa of the compound. The class given is physicochemical.
The target in data set [2] is T1, Beta-secretase 1 (Homo sapiens, UniProt P56817). In words: Inhibition of human BACE1-mediated amyloid beta TOT secretion in human SKNBE2 cells expressing human APP695 after 18 hrs by sandwich alphalisa assay. The class given is cell-based. Put shortly: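 SKNBE2 human neuroblastoma cells expressing wild-type hAPP695 exposed to diluted compound for 18 h; secreted AβTOT in medium quantified by sandwich AlphaLISA using biotinylated AbN/25 on streptavidin beads and 4G8 detection antibody.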
(In general: Bead proximity is the source of the signal in Alpha formats.)

Data set [3] deals with T1, Beta-secretase 1. Description: Inhibition of human BACE1-mediated amyloid beta 42 secretion in human SKNBE2 cells expressing human APP695 after 18 hrs by sandwich alphalisa assay. Type of data set: cell-based.
For data set [4], the target named is T1, Beta-secretase 1. In words: Inhibition of human recombinant BACE1 using fluorescent Mca-Ser-Glu-Val-Asn-Leu-Asp-Ala-Glu-Phe-Lys(Dnp)-OH peptide as substrate after 1 hr by spectroflurorimeter analysis.
Data set [5] is described as follows: Drug uptake in mouse brain at 30 mg/kg, sc after 1 hr. The class given is ADME, organism-based. Further details: dose 30 mg/kg, route subcutaneous. To be noted: read-out: Drug uptake. Put shortly: (§1)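 Mice dosed subcutaneously; brain and plasma drug levels measured at 1, 2 and 4 h post-dose, brain in ng/g, plasma in ng/ml.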
The nature of data set [6]: Drug uptake in mouse brain at 30 mg/kg, sc after 2 hrs. Also on record: dose 30 mg/kg, route subcutaneous. The class given is ADME, organism-based. Particulars: read-out: Drug uptake. In short, it runs like this:
as §1

Data set [7] is described as follows: Plasma concentration in mouse at 30 mg/kg, sc after 4 hrs. The class given is ADME, organism-based. Also on record: dose 30 mg/kg, route subcutaneous. In short, it runs like this: as §1
Data set [8] in a line: Plasma concentration in mouse at 30 mg/kg, sc after 2 hrs. Further details: dose 30 mg/kg, route subcutaneous. Type of data set: ADME, organism-based. In short, it runs like this:
as §1

Data set [9] has as its system Mus musculus. In words: Antialzheimer activity in CD1 mouse brain assessed as reduction of amyloid beta TOT production at 30 mg/kg, sc after 1 hr using fluorogenic peroxidase as substrate by ELISA. To be noted: route subcutaneous. The class given is functional. Further details: scale not given: the % may be the effect or the level left. Put shortly:
(§2)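 Male CD1 mice (22-28 g), fasted overnight, given single subcutaneous dose in 20% hydroxypropyl β-cyclodextrin; vehicle/untreated controls. Soluble AβTOT by sandwich ELISA (capture JRF/rAb/2, biotinylated 4G8), Aβ1-40 standards 10000–0.3 pg/ml, overnight 4 °C, QuantaBlu fluorogenic read-out.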

Data set [10] is described as follows: Plasma concentration in mouse at 30 mg/kg, sc after 1 hr. The class given is ADME, organism-based. Further details: dose 30 mg/kg, route subcutaneous. In short, it runs like this:
as §1

A short description of data set [11]: Drug uptake in mouse brain at 30 mg/kg, sc after 4 hrs. The class given is ADME, organism-based. Further details: dose 30 mg/kg, route subcutaneous. To be noted: read-out: Drug uptake. In short, it runs like this:
as §1

For data set [12], the system named is Mus musculus. Description: Antialzheimer activity in CD1 mouse brain assessed as reduction of amyloid beta TOT production at 30 mg/kg, sc after 2 hrs using fluorogenic peroxidase as substrate by ELISA. The class given is functional, organism-based. Further details: dose 30 mg/kg. Put shortly:
as §2
Background: In an ELISA, binding on a coated surface is turned into a signal by an enzyme label.

The subject of data set [13] is Mus musculus. In words: Antialzheimer activity in CD1 mouse brain assessed as reduction of amyloid beta TOT production at 30 mg/kg, sc after 4 hrs using fluorogenic peroxidase as substrate by ELISA. Type of data set: functional, organism-based. Further details: dose 30 mg/kg. Put shortly: as §2
The nature of data set [14]: Drug uptake in mouse brain at 60 mg/kg, sc after 2 hrs. The class given is ADME, organism-based. Also on record: dose 60 mg/kg, route subcutaneous. Particulars: read-out: Drug uptake. In short, it runs like this: as §1
Data set [15] has as its system Mus musculus. In words: Antialzheimer activity in CD1 mouse brain assessed as reduction of amyloid beta TOT production at 60 mg/kg, sc after 2 hrs using fluorogenic peroxidase as substrate by ELISA. The class given is functional. Also on record: scale not given: the % may be the effect or the level left. Particulars: route subcutaneous. Put shortly: as §2
Data set [16] is described as follows: Drug uptake in mouse brain at 60 mg/kg, sc after 4 hrs. Type of data set: ADME, organism-based. Also on record: dose 60 mg/kg, route subcutaneous. To be noted: read-out: Drug uptake. Put shortly:
as §1

A short description of data set [17]: Plasma concentration in mouse at 60 mg/kg, sc after 2 hrs. The class given is ADME, organism-based. Also on record: dose 60 mg/kg, route subcutaneous. In short, it runs like this:
as §1

Data set [18] in a line: Drug uptake in mouse brain at 60 mg/kg, sc after 1 hr. The class given is ADME, organism-based. Further details: dose 60 mg/kg, route subcutaneous. To be noted: read-out: Drug uptake. In short, it runs like this: as §1
Data set [19] can be described thus: Plasma concentration in mouse at 60 mg/kg, sc after 1 hr. Also on record: dose 60 mg/kg, route subcutaneous. Type of data set: ADME, organism-based. Put shortly:
as §1

The nature of data set [20]: Plasma concentration in mouse at 60 mg/kg, sc after 4 hrs. Also on record: dose 60 mg/kg, route subcutaneous. Type of data set: ADME, organism-based. In short, it runs like this:
as §1

Data set [21] concerns Mus musculus. In words: Antialzheimer activity in CD1 mouse brain assessed as reduction of amyloid beta TOT production at 60 mg/kg, sc after 4 hrs using fluorogenic peroxidase as substrate by ELISA. Type of data set: functional. Further details: scale not given: the % may be the effect or the level left. To be noted: route subcutaneous. In short, it runs like this: as §2

Data set [22] deals with Mus musculus. Description: Antialzheimer activity in CD1 mouse brain assessed as reduction of amyloid beta TOT production at 60 mg/kg, sc after 1 hr using fluorogenic peroxidase as substrate by ELISA. Type of data set: functional. Also on record: scale not given: the % may be the effect or the level left. Particulars: route subcutaneous. Put shortly:
as §2

These results are taken from ChEMBL document CHEMBL1921778, “Rational design and synthesis of aminopiperazinones as β-secretase (BACE) inhibitors” (Bioorg Med Chem Lett, 2011).

Molecules are shown by their SMILES. Calls of active or inactive are those of the source. No cut-off for these calls is given here.

T1 sequence (P56817 whole entry): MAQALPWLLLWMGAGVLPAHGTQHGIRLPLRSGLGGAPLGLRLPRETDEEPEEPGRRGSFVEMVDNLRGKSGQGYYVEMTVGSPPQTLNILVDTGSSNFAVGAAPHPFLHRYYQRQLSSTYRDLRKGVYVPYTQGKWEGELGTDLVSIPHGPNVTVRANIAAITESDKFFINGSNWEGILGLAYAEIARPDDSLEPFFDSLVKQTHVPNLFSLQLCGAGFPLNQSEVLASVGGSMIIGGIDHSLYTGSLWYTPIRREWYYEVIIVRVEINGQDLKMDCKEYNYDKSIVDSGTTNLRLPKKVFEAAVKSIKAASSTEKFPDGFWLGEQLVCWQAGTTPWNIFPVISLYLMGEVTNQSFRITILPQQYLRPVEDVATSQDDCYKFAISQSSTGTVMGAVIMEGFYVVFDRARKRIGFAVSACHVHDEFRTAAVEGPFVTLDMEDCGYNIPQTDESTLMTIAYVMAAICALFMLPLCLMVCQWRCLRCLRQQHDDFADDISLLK

For orientation: pKa means the pH at which an ionisable group is half protonated. The molecule `CN1CC(N)=N[C@@](C)(c2cccc(NC(=O)c3ccc(Cl)cn3)c2)C1=O` registered a pKa in [1] of less than 8.

`CN1CC(N)=N[C@](C)(c2cccc(NC(=O)c3ccc(Cl)cn3)c2)C1=O`: the pKa in data set [1] is less than 8.

As a reminder, the IC50 is the concentration needed to halve the response being measured. With `CN1CC(N)=NC(C)(c2cccc(NC(=O)c3ccc(C#N)cn3)c2)C1=O` (stereo not given), the concentration for half-maximal inhibition (IC50) on Beta-secretase 1 [2] amounted to 151 nM; against Beta-secretase 1 [3] it was 186 nM; at Beta-secretase 1 [4], 813 nM. Moreover, the pKa in data set [1] was less than 8.

As for `CN1CC(N)=NC(C)(c2cccc(NC(=O)c3ccc(C(F)(F)F)cn3)c2)C1=O` (stereo not given), the results for the IC50 against Beta-secretase 1 [2], against Beta-secretase 1 [3] and at Beta-secretase 1 [4] were 79 nM, 68 nM and 1380 nM, respectively. In data set [1], this molecule returned a pKa of less than 8.

In the case of `Cc1cnc(C(=O)Nc2cccc(C3(C)N=C(N)CN(C)C3=O)c2)cn1` (stereo not given), the IC50 was determined as 1150 nM against Beta-secretase 1 [2], 1260 nM on Beta-secretase 1 [3] and 7080 nM on Beta-secretase 1 [4]. The molecule further displayed a pKa in data set [1] of less than 8.

In the case of `CN1CC(C)(c2cccc(NC(=O)c3ccc(Cl)cn3)c2)N=C(N)C1=O` (racemic) [listing 1 of 2 here], the IC50 at Beta-secretase 1 [2] was 107 nM; against Beta-secretase 1 [3], 115 nM; at Beta-secretase 1 [4] it was 550 nM. Further, the concentration at 1 h is 614 ng/g in data set [5] and 993 ng/mL in data set [10]. The concentration at 2 h in [6] was 157 ng/g; in data set [8] it was 461 ng/mL. For the same molecule, the concentration at 4 h in data set [7] amounted to 200 ng/mL; in data set [11], 20.5 ng/g. For the same molecule, the Activity in the data set with Mus musculus [9] is on record as 34%.

Take `CN1CC(N)=NC(C)(c2cccc(NC(=O)c3ccc(Cl)cn3)c2)C1=O` (racemic): the concentration at 1 h in data set [5] was 184 ng/g; in data set [10] it was 4630 ng/mL. In addition, the pKa in data set [1] was found to be 7.8. The concentration at 2 h in [6] worked out at 123 ng/g; in data set [8], 1710 ng/mL. The concentration at 4 h stood at 439 ng/mL in data set [7] and 90 ng/g in [11].

In the case of `CN1CC(C)(c2cccc(NC(=O)c3ccc(Cl)cn3)c2)N=C(N)C1=O` (racemic) [listing 2 of 2 here], the outcome with Mus musculus [12] and with Mus musculus [13] was inactive.

Take `CN1CC(C)(c2cccc(NC(=O)c3ccc(Cl)cn3)c2)N=C(N)C1=O` (single isomer, unassigned; enantiomer 1): the IC50 against Beta-secretase 1 [2] is greater than 10000 nM; against Beta-secretase 1 [3], greater than 10000 nM; on Beta-secretase 1 [4], greater than 30000 nM. Further, in [1], the pKa was found to be 7.6.

On to `CN1CC(C)(c2cc(NC(=O)c3ccc(Cl)cn3)ccc2F)N=C(N)C1=O` (single isomer, unassigned; enantiomer 1), for which the pKa in data set [1] was less than 8.

`CN1CC(C)(c2cccc(NC(=O)c3ccc(Cl)cn3)c2)N=C(N)C1=O` (single isomer, unassigned; enantiomer 2): the results for the IC50 against Beta-secretase 1 [2], against Beta-secretase 1 [3] and at Beta-secretase 1 [4] were 85 nM, 83 nM and 295 nM, respectively.

Turning to `CN1CC(C)(c2cc(NC(=O)c3ccc(Cl)cn3)ccc2F)N=C(N)C1=O` (single isomer, unassigned; enantiomer 2), the concentration at 2 h in data set [14] turned out to be 3340 ng/g; in data set [17], 2460 ng/mL. For the same molecule, the Activity is 67% with Mus musculus [15], 73% in the data set with Mus musculus [21] and 48% in the data set with Mus musculus [22]. The concentration at 4 h in data set [16] stood at 347 ng/g; in [20], 270 ng/mL. In addition, the results for the concentration at 1 h in data set [18] and in data set [19] were 8080 ng/g and 7140 ng/mL, respectively.
